Experimental data: paper PMC2646813 (Journal of biomolecular screening, 2008)
Structures can show the parent of a compound that is named as a salt. Where two headings read alike, the source gives them in different places.

How the values were obtained:
PPARαΔAB [1] = biological target: T1, PPARαΔAB (Mus musculus, UniProt P23204); experiment: Primary drug-screening assay: restoration of BODIPY-C16-CoA; type: binding, murine; conditions: 20 mM glucose; for Recovery (ability to restore acyl-CoA binding): compound 1.25 μM, 10 nM BODIPY-C16-CoA, 200 nM PPARαΔAB
T1 sequence (P23204 101-468 limits assumed): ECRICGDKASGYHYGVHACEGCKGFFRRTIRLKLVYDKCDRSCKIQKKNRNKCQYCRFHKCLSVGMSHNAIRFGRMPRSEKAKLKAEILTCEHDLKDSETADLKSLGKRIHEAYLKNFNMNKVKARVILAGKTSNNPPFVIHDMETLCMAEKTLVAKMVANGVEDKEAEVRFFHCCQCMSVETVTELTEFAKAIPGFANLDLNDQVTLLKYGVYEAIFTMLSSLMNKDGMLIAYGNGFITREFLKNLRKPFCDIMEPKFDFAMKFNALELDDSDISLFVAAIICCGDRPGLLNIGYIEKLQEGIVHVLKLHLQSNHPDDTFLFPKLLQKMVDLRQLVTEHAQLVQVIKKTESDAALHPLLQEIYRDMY

PPARαΔAB [2] = biological target: T1, PPARαΔAB; type: binding, murine
Method in brief: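 Intrinsic aromatic fluorescence quenching. 0.1 μM murine PPARαΔAB in 20 mM glucose in PBS titrated with test compound. Excitation 280 nm, emission 300–380 nm. Corrected for buffer, compound fluorescence and solvent. Kd calculated from maximal intensities, with double-reciprocal plots. Mean ± SEM, n = 3–4.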

PPARα = biological target: T2, PPARα (Mus musculus, UniProt P23204); experiment: Transactivation assay, acyl-CoA oxidase reporter; type: cell-based; conditions: for Increase of PPARα transactivation (percentage change from no-compound control): basal, absence of glucose (Fig. 2C open bars); for Effect on clofibrate-induced PPARα transactivation: absence of glucose (Fig. 2D open bars)
T2 sequence (P23204 1-468): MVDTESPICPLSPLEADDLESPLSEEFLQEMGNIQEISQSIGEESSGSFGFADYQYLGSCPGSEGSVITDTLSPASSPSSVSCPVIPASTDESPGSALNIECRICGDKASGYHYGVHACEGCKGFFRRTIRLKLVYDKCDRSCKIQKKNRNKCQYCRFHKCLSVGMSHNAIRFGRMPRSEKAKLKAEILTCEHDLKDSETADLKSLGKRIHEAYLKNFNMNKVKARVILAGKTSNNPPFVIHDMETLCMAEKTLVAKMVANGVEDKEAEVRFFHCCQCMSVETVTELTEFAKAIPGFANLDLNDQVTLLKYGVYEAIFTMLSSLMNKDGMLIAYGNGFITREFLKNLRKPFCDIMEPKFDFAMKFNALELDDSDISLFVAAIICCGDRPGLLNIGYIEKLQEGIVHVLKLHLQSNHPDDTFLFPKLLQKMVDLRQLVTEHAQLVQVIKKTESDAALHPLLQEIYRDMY
Method in brief: (§1)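 COS-7 cells in 24-well plates transfected with 0.4 μg full-length pSG5-PPARα, alone or with pSG5-mRXRα; 0.4 μg PPRE3-TK-LUC reporter; 0.04 μg pRL-CMV. Then serum-free, glucose-free DMEM for 2 h. Compound (10 μM) added at 0 or 20 mM glucose, ±10 μM clofibrate, for 24 h. Firefly luciferase normalized to Renilla. Results given as percentage of clofibrate-induced PPARα activity, or percentage change from no-compound control; mean ± SEM, n = 3.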

PPARαΔAB [3] = biological target: T1, PPARαΔAB; experiment: PPARα binding assays to BODIPY-C16 fatty acid or fatty acyl-CoA; parameters: species or system murine; conditions: high glucose (20 mM)
Method in brief: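 50 nM BODIPY-C16 or BODIPY-C16-CoA prebound to 100 nM murine PPARαΔAB, then titrated with glucose. Excitation 460 nm, emission 490–540 nm. Background-corrected maximal intensities expressed as percentage change in binding versus the no-glucose control.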

PPARα-RXRα heterodimers = biological target: T3, PPARα-RXRα heterodimers (Mus musculus, UniProt P23204); experiment: Transactivation assay, acyl-CoA oxidase reporter; type: cell-based
T3 sequence (P23204 1-468): T2 sequence (P23204 1-468)
T3 sequence (P28700 1-467 partner): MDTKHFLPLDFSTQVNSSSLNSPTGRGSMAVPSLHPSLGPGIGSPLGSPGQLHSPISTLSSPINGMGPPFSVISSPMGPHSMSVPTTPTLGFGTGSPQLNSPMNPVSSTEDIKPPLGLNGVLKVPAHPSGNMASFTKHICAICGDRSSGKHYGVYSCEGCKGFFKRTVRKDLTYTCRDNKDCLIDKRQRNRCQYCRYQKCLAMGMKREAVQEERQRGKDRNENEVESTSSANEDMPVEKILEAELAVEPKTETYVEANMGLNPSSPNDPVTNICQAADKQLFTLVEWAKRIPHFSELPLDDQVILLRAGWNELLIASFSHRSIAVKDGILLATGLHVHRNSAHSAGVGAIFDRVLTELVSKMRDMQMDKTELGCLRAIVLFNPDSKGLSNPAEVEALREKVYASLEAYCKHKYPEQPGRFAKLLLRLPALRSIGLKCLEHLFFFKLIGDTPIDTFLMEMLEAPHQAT
Method in brief: as §1

PPARαΔAB [4] = biological target: T1, PPARαΔAB; experiment: Circular dichroism, PPARα secondary structure; parameters: species or system murine; conditions: 20 mM glucose, 0.8 μM PPARαΔAB; mean ± SEM (n = 4)
Method in brief: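 Murine PPARαΔAB (N-terminal truncation), expressed in E. coli BL21(DE3)pLysS and purified, at 0.8 μM with 0 or 20 mM glucose. Ten CD scans averaged per spectrum. Secondary structure fractions estimated by SELCON3, CDSSTR and CONTIN/LL. Mean ± SEM, n = 4; Student's t-test.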

[5] = read-out: Kd (binding affinity of PPARα for each compound), 0.1 μM PPARαΔAB in 20 mM glucose in PBS, mean ± SEM (n = 3–4)
[6] = compound 10 μM, 10 μM clofibrate
[7] = compound 10 μM, 10 μM clofibrate, 20 mM glucose (Fig. 2F)

| Recovery (ability to restore acyl-CoA binding) (PPARαΔAB [1]) [%] | Kd (PPARαΔAB [2]) [nM] | Effect on clofibrate-induced PPARα-RXRα activity (PPARα-RXRα heterodimers; [7]) | Structure (SMILES) | further results |
| --- | --- | --- | --- | --- |
| 63.8 | – | – | CC(=O)N[C@@H]1[C@@H](O)[C@H](O)[C@@H](CO)O[C@@H]1O [Acetylglucosamine] | Kd (PPARαΔAB [2]; [5]): 33.3 ± 3 nM; Increase of PPARα transactivation (percentage change from no-compound control) (PPARα; compound 10 μM): ≥ 50% |
| – | – | – | OC[C@H]1OC(O)[C@H](O)[C@@H](O)[C@@H]1O (stereo partly drawn) [glucose] | Decrease in BODIPY-C16-CoA fluorescence intensity (PPARαΔAB [1]; plate assay controls): ~ 30%; Effect of glucose on BODIPY-C16 (fatty acid) binding to PPARα (PPARαΔAB [3]; 50 nM BODIPY-C16, 100 nM PPARαΔAB (Fig. 1D)): not affected; Effect of glucose on BODIPY-C16-CoA binding to PPARα (PPARαΔAB [3]; 50 nM BODIPY-C16-CoA, 100 nM PPARαΔAB (Fig. 1C, 1D)): significantly decreased; Increase of transactivation by glucose over clofibrate alone (PPARα; 10 μM clofibrate, 20 mM glucose, PPARα alone (Fig. 2B)): 3- to 4 fold; Effect of glucose on basal transactivation (PPARα; 20 mM glucose, no other ligand, PPARα alone (Fig. 2A)): no significant effect; Increase of transactivation by glucose over clofibrate alone (PPARα-RXRα heterodimers; 10 μM clofibrate, 20 mM glucose, PPARα-RXRα heterodimers (Fig. 2B)): 3- to 4 fold; Effect of glucose on basal transactivation (PPARα-RXRα heterodimers; 20 mM glucose, no other ligand (Fig. 2A)): increased activity; Turns (PPARαΔAB [4]): 20.2 ± 0.7%; Unordered (PPARαΔAB [4]): 30.7 ± 0.8 %; α-Helices Distorted, Hd (PPARαΔAB [4]): 10.8 ± 0.3 %; α-Helices Regular, Hr (PPARαΔAB [4]): 14.3 ± 0.3 %; β-Sheets Distorted, Sd (PPARαΔAB [4]): 8.8 ± 0.5 %; β-Sheets Regular, Sr (PPARαΔAB [4]): 14.4 ± 1.2 % |
| 85.5 | – | – | NCCCC(=O)O [g-aminobutyric acid] | Kd (PPARαΔAB [2]; [5]): 29.5 ± 4.1 nM |
| 64.7 | 26.3 ± 2.8 | – | CCOC(=O)[C@H](CCc1ccccc1)N[C@@H](C)C(=O)N1CCC[C@H]1C(=O)O [Enalapril maleate] | – |
| 81.3 | 22.5 ± 2 | – | O=C1NS(=O)(=O)c2ccccc21 [Saccharin] | Effect on clofibrate-induced PPARα transactivation (PPARα; [6]): significant increases |
| – | – | – | COc1cccc(OC)c1C(=O)N[C@@H]1C(=O)N2[C@@H]1SC(C)(C)[C@@H]2C(=O)O [methicillin sodium] | Direct binding to PPARα (change of intrinsic fluorescence) (PPARαΔAB [2]; 20 mM glucose): no binding |
| 67.5 | – | significantly decreased | CN=C(N)NCCC[C@H](N)C(=O)O.Cl [Targinine hydrochloride, reference compound] | Kd (PPARαΔAB [2]; [5]): 33.5 ± 3.5 nM; Increase of PPARα transactivation (percentage change from no-compound control) (PPARα; compound 10 μM): ≥ 50% |
| 97.1 | 35.1 ± 3.7 | significantly decreased | Cc1ccc(C(=O)c2ccc(CC(=O)O)n2C)cc1 [Tolmetin sodium, reference compound] | Increase of PPARα transactivation (percentage change from no-compound control) (PPARα; compound 10 μM): ≥ 50% |
| 62.3 | 21.9 ± 1.8 | significantly decreased | CC(=O)O[C@@H]1C[C@H]2C(C)(C)C(=O)C=C[C@]2(C)[C@H]2CC[C@@]3(C)[C@H](c4ccoc4)OC(=O)[C@H]4O[C@]43[C@@]21C [Gedunin] | Effect on clofibrate-induced PPARα transactivation (PPARα; [6]): decreases; Effect on basal PPARα activity (PPARα; compound 10 μM, with or without glucose (Fig. 2C)): significantly reduced; Effect on clofibrate-induced PPARα-RXRα activity (PPARα-RXRα heterodimers; compound 10 μM, 10 μM clofibrate, absence of glucose (Fig. 2F)): significantly affected activity; Effect on basal PPARα-RXRα heterodimer activity (PPARα-RXRα heterodimers; compound 10 μM, with or without glucose (Fig. 2E)): decreased activity |
| 73.9 | 31.4 ± 3.6 | – | c1ccc(CC2=NCCN2)cc1 [Tolazoline hydrochloride] | – |
| 83.1 | 25.8 ± 6 | – | NC(=O)c1ccccc1O [Salicylamide] | – |
| 68.6 | 28.4 ± 2.3 | significantly decreased | NC(=O)c1cnccn1 [Pyrazinamide] | – |
| 82.0 | 26.3 ± 3.2 | significantly decreased | CCCC1O[C@@H]2C[C@H]3[C@@H]4CCC5=CC(=O)C=C[C@]5(C)[C@H]4[C@@H](O)C[C@]3(C)[C@]2(C(=O)CO)O1 (stereo partly drawn) [Budesonide] | – |

| Structure (SMILES) | Recovery (ability to restore acyl-CoA binding) (PPARαΔAB [1]) [%] | Kd (PPARαΔAB [2]) [nM] | Effect on clofibrate-induced PPARα-RXRα activity (PPARα-RXRα heterodimers; [7]) | further results |
| --- | --- | --- | --- | --- |
| CN1[C@@H]2CC[C@H]1C[C@@H](OC(=O)[C@H](CO)c1ccccc1)C2 [Hyoscyamine] | 86.4 | 14.8 ± 2.8 | – | – |
